Measurements as given in ChEMBL document CHEMBL1770130, “Design, synthesis, and in vivo characterization of a novel series of tetralin amino imidazoles as γ-secretase inhibitors: discovery of PF-3084014” (Bioorg Med Chem Lett, 2011).
pEC50, pIC50: −log10 of the molar value. Activity calls are given as the source filed them. No cut-off for these calls is given here.

Assays:
Gamma-secretase [1] = assay: Inhibition of gamma-secretase in human H4 cells expressing APP Swedish mutant assessed as inhibition of amyloid beta (1 to x) production by whole cell assay
Gamma-secretase [2] = assay: Inhibition of gamma-secretase in human HeLa cells assessed as inhibition of amyloid beta (1 to 40) production by DELFIA-based immunoassay; format: cell-based
human MDR1 (P-gp) = assay: Efflux ratio of permeability from basolateral to apical side to apical to basolateral side of MDCK cells expressing human MDR1; format: ADME, cell-based, Canis lupus familiaris; details: dog
How it was run: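 MDCK cells transfected with human P-glycoprotein (MDR1); efflux ratio calculated as B→A over A→B permeability.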

[3] = Ratio of EC50 for gamma secretase-mediated notch processing in C57BL/6 mouse fetal thymic organ cultures to plasma concentration observed at brain ED50 of total beta-amyloid level
How it was run: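 FTOC EC50 divided by the plasma concentration at the brain ED50. That plasma concentration was obtained by linear least-squares regression of dose against measured plasma concentration in guinea pigs.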

[4] = Effect on gamma secretase-mediated notch processing in C57BL/6 mouse fetal thymic organ cultures assessed as reduction of B and T-cell populations after 45 mins by FACS analysis
Cavia porcellus [5] = assay: Antialzheimer activity in sc dosed guinea pig assessed as reduction of total amyloid beta level in brain after 3 hrs by DELFIA-based ELISA; format: functional
How it was run: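 Guinea pigs dosed sc over a range of doses and brain Aβ1-X measured by DELFIA ELISA at 3 h; brain ED50 derived from the dose–response.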

Cavia porcellus [6] = assay: Antialzheimer activity in guinea pig assessed as reduction of total amyloid beta level in brain at 7 to 32 mg/kg, sc administered 3 doses over 24 hrs measured after 3 hrs last post dose by DELFIA-based ELISA; format: functional, organism-based
How it was run: (§1)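 Guinea pigs dosed sc at 7 or 32 mg/kg three times over 24 h (0, 12, 24 h). Tissues collected 3 h after the final dose, and Aβ measured by DELFIA ELISA; compared with vehicle by one-way ANOVA and Dunnett's test.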

Cavia porcellus [7] = assay: Antialzheimer activity in guinea pig assessed as reduction of total amyloid beta level in brain at 3.2 mg/kg, sc after 3 hrs by DELFIA-based ELISA; format: functional; parameters: scale not given: the % may be the effect or the level left; details: route subcutaneous
How it was run: (§2)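 Guinea pigs given a single sc dose (3.2–32 mg/kg); brain, CSF and plasma taken at 3 h for the dose–response, or at intervals of 3 to 24 h after 10 mg/kg for the time course. Aβ1-X, Aβ1-40 and Aβ1-42 measured by DELFIA ELISA. Data given as percentage of vehicle; one-way ANOVA with Dunnett's post-hoc versus vehicle, p<0.05.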

Cavia porcellus [8] = assay: Antialzheimer activity in guinea pig assessed as reduction of total amyloid beta level in plasma at 10 mg/kg, sc after 3 to 10 hrs by DELFIA-based ELISA; format: functional, organism-based; parameters: dose 10 mg/kg
How it was run: as §2

Cavia porcellus [9] = assay: Reduction of marginal zone of B cell populations in guinea pig at 7 mg/kg, sc administered 3 doses over 24 hrs measured after 3 hrs last post dose by FACS analysis; format: organism-based; parameters: dose 7 mg/kg, route subcutaneous; details: in vivo
How it was run: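 Guinea pigs dosed sc at 7 mg/kg at 0, 12 and 24 h. Spleen marginal zone and whole-blood B cells counted by flow cytometry 3 h after the last dose.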

[10] = Plasma concentration in guinea pig at 3.2 mg/kg, sc; format: ADME, organism-based, Cavia porcellus; parameters: dose 3.2 mg/kg, route subcutaneous; details: in vivo
How it was run: (§3)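 Guinea pigs given a single 3.2 mg/kg sc dose; drug concentrations in plasma and brain determined at the 3 h sampling point.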

Cavia porcellus [11] = assay: Antialzheimer activity in guinea pig assessed as reduction of total amyloid beta level in cerebral spinal fluid at 10 mg/kg, sc after 24 hrs by DELFIA-based ELISA; format: functional, organism-based; parameters: dose 10 mg/kg
How it was run: (§4)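 Guinea pigs dosed once at 10 mg/kg sc, tissues sampled up to 24 h. Aβ1-X in brain, CSF and plasma measured by DELFIA ELISA and expressed as percentage of vehicle; one-way ANOVA with Dunnett's test versus vehicle, p<0.05.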

Cavia porcellus [12] = assay: Antialzheimer activity in guinea pig assessed as reduction of total amyloid beta level in brain at 10 mg/kg, sc after 24 hrs by DELFIA-based ELISA; format: functional, organism-based; parameters: dose 10 mg/kg
How it was run: as §4

[13] = Drug concentration in guinea pig brain at 3.2 mg/kg, sc; format: ADME, organism-based, Cavia porcellus; parameters: dose 3.2 mg/kg, route subcutaneous; details: in vivo
How it was run: as §3

Cavia porcellus [14] = assay: Antialzheimer activity in guinea pig assessed as reduction of total amyloid beta level in plasma at 3.2 mg/kg, sc after 3 hrs by DELFIA-based ELISA; format: functional; parameters: scale not given: the % may be the effect or the level left; details: route subcutaneous
How it was run: as §2

Cavia porcellus [15] = assay: Antialzheimer activity in guinea pig assessed as reduction of total amyloid beta level in brain at 10 mg/kg, sc after 3 to 10 hrs by DELFIA-based ELISA; format: functional, organism-based; parameters: dose 10 mg/kg
How it was run: as §2

Cavia porcellus [16] = assay: Antialzheimer activity in guinea pig assessed as reduction of total amyloid beta level in plasma at 7 to 32 mg/kg, sc administered 3 doses over 24 hrs measured after 3 hrs last post dose by DELFIA-based ELISA; format: functional, organism-based
How it was run: as §1

[17] = Ratio of EC50 for gamma secretase-mediated notch processing in C57BL/6 mouse fetal thymic organ cultures to IC50 for APP by whole cell assay
Cavia porcellus [18] = assay: Antialzheimer activity in guinea pig assessed as reduction of total amyloid beta level in cerebral spinal fluid at 10 mg/kg, sc after 3 to 10 hrs by DELFIA-based ELISA; format: functional, organism-based; parameters: dose 10 mg/kg
How it was run: as §2

Cavia porcellus [19] = assay: Antialzheimer activity in guinea pig assessed as reduction of total amyloid beta level in cerebral spinal fluid at 3.2 mg/kg, sc after 3 hrs by DELFIA-based ELISA; format: functional; parameters: scale not given: the % may be the effect or the level left; details: route subcutaneous
How it was run: as §2

Cavia porcellus [20] = assay: Antialzheimer activity in guinea pig assessed as reduction of total amyloid beta level in plasma at 10 mg/kg, sc after 24 hrs by DELFIA-based ELISA; format: functional, organism-based; parameters: dose 10 mg/kg
How it was run: as §4

SMILES | pIC50 (Gamma-secretase [1]) | pIC50 (Gamma-secretase [2]) | efflux ratio (human MDR1 (P-gp)) | pEC50 [4] | ED50 (Cavia porcellus [5]) | also measured
CCC[C@H](N[C@H]1CCc2cc(F)cc(F)c2C1)C(=O)Nc1cn(C(C)(C)CN2CCCCC2)cn1 | 8.48 | – | – | 5.59 | 4.1 mg/kg | Ratio [3]: 46.1
CCC[C@H](N[C@H]1CCc2cc(F)cc(F)c2C1)C(=O)Nc1cn(C(C)(C)CNCC(C)(C)C)cn1 [NIROGACESTAT] | – | – | – | 5.74 | 2.3 mg/kg | –
CCC[C@H](NCc1cc(F)cc(F)c1)C(=O)Nc1cn(C(C)(C)CN2CCCC2)cn1 | 6.32 | 6.30 | 1.8 | – | – | –
CCC[C@H](NC1CCc2ccccc2C1)C(=O)Nc1cn(C(C)(C)CN2CCCC2)cn1 (some centres undefined) | 7.27 | 7.07 | 2.2 | – | – | –
CCC[C@H](NC1COc2ccccc2C1)C(=O)Nc1cn(C(C)(C)CN2CCCC2)cn1 (some centres undefined) | 6.81 | 7.03 | 2.9 | – | – | –
CCC[C@H](NCCC(C)C)C(=O)Nc1cn(C(C)(C)CN2CCCC2)cn1 | 5.51 | < 5.00 | 4.4 | – | – | –
CCC[C@H](N[C@H]1CCc2cc(F)cc(F)c2C1)C(=O)Nc1cn(C(C)(C)CNC(C)C)cn1 | 7.71 | – | – | 5.21 | 41.2 mg/kg | Ratio [3]: 3.5
CCC[C@H](NC1CCc2cccc(Cl)c2C1)C(=O)Nc1cn(C(C)(C)CN2CCCC2)cn1 (mixture of isomers) | 7.33 | 7.51 | 3.3 | – | – | –

Further lines, with some results ahead:

pIC50 (Gamma-secretase [1]) | pIC50 (Gamma-secretase [2]) | efflux ratio (human MDR1 (P-gp)) | pEC50 [4] | SMILES | ED50 (Cavia porcellus [5]) | also measured
8.27 | 8.39 | 1.5 | – | CCC[C@H](NC1CCc2cc(F)cc(F)c2C1)C(=O)Nc1cn(C(C)(C)CN2CCCC2)cn1 (mixture of isomers) | – | –
8.31 | – | – | 5.29 | CCC[C@H](N[C@H]1CCc2cc(F)cc(F)c2C1)C(=O)Nc1cn(C(C)(C)CNCC(F)(F)F)cn1 | 14.6 mg/kg | Ratio [3]: 37.7
6.12 | 6.60 | 1.9 | – | CCC[C@H](NCCc1cc(F)cc(F)c1)C(=O)Nc1cn(C(C)(C)CN2CCCC2)cn1 | – | –
6.57 | 6.83 | 1.8 | – | CCC[C@H](NC1Cc2ccccc2C1)C(=O)Nc1cn(C(C)(C)CN2CCCC2)cn1 | – | –
8.54 | – | – | 5.49 | CCC[C@H](N[C@H]1CCc2cc(F)cc(F)c2C1)C(=O)Nc1cn(C(C)(C)CN2CCCC2)cn1 | 9.9 mg/kg | Activity (Cavia porcellus [6]): Active; Activity (Cavia porcellus [7]): 33%; Activity (Cavia porcellus [8]): Active; Activity (Cavia porcellus [9]): Non-toxic; Cp [10]: 100 ng/mL; Activity (Cavia porcellus [11]): inactive; Activity (Cavia porcellus [12]): Active; Ratio [3]: 9.8; Drug uptake [13]: 587 ng/mL; Activity (Cavia porcellus [14]): 30%; Activity (Cavia porcellus [15]): Active; Activity (Cavia porcellus [16]): Active; Ratio [17]: > 500; Activity (Cavia porcellus [18]): Active; Activity (Cavia porcellus [19]): 31%; Activity (Cavia porcellus [20]): inactive
7.71 | 7.71 | 1.8 | – | CCC[C@H](NC1CCc2cc(F)ccc2C1)C(=O)Nc1cn(C(C)(C)CN2CCCC2)cn1 (mixture of isomers) | – | –
8.16 | – | – | 5.96 | CCC[C@H](N[C@H]1CCc2cc(F)cc(F)c2C1)C(=O)Nc1cn(C(C)(C)CN2CCOCC2)cn1 | 2.9 mg/kg | Ratio [3]: 16.3
6.51 | 5.21 | 2.3 | – | CCC[C@H](NC(CC)CC)C(=O)Nc1cn(C(C)(C)CN2CCCC2)cn1 | – | –
8.34 | – | – | 5.52 | CCC[C@H](N[C@H]1CCc2cc(F)cc(F)c2C1)C(=O)Nc1cn(C(C)(C)CN(C)C)cn1 | 16.1 mg/kg | –
– | – | 8.4 | – | CCC[C@H](NC(=O)Cc1cc(F)cc(F)c1)C(=O)Nc1cn(C(C)(C)CNCC(C)(C)C)cn1 | – | –
7.91 | 8.05 | 1.3 | – | CCC[C@H](NC1CCc2cc(Cl)ccc2C1)C(=O)Nc1cn(C(C)(C)CN2CCCC2)cn1 (mixture of isomers) | – | –
